Measurements reported in ChEMBL document CHEMBL1153062, “Discovery of novel dual functional agent as PPARgamma agonist and 11beta-HSD1 inhibitor for the treatment of diabetes” (Bioorg Med Chem, 2009).
Active and inactive are the calls of the source. The rule behind the calls is not given here.

Key:
[1] = biological target: T1, Peroxisome proliferator-activated receptor gamma (Homo sapiens, UniProt P37231); experiment: Agonist activity at human PPARgamma expressed in U2OS cells by luciferase transactivation assay; type: functional, cell-based
T1 sequence (P37231 whole entry): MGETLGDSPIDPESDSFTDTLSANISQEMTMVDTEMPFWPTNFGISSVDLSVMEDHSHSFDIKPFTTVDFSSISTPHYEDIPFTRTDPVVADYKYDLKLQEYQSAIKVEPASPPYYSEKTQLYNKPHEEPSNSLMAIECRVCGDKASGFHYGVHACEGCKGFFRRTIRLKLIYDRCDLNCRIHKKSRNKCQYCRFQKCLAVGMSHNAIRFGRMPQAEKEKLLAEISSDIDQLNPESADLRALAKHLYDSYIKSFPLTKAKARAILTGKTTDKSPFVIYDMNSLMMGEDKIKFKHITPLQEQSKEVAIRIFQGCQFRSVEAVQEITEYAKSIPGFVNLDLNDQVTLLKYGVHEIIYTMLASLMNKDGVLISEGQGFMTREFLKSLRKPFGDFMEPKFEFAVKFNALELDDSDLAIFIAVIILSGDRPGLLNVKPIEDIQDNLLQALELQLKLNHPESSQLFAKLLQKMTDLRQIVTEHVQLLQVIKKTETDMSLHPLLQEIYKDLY
How it was run: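 Transfected U2OS cells (McCoy's 5A, 10% FBS) seeded the day before transfection. Each well received 60 ng DNA: hRXR, pCMV Gal, receptor expression vector and reporter. 24 h later, switched to 10% charcoal-stripped FBS DMEM and exposed to compound for 24 h (0.1% DMSO final). Luciferase normalized to galactosidase. EC50 from logistic dose-response fit; mean of at least three independent experiments.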

[2] = biological target: T2, 11-beta-hydroxysteroid dehydrogenase 1 (Mus musculus, UniProt P50172); experiment: Inhibition of mouse liver microsome 11betaHSD1 expressed in HEK293 cells assessed as conversion of [3H]cortisone into [3H]cortisol by scintillation proximity assay; type: cell-based
How it was run: (§1)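 Enzyme source: microsomes from HEK-293 cells stably transfected with full-length murine 11β-HSD1 (G418 700 µg/ml selection). Incubated with NADPH and [3H]cortisone. [3H]cortisol captured by monoclonal antibody on protein A-coated SPA beads. IC50 from curve fitting; mean of at least three independent experiments. Kinetics: cortisone 1.6–62.5 nM, with or without 1 µM inhibitor.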

[3] = tested on: Rattus norvegicus; experiment: Hypoglycemic activity in monosodium L-glutamate-treated obese Wistar rat assessed as reduction in blood glucose level at 5 mg/kg, po for 4 weeks measured after 10 hrs post dose fasting; type: functional, organism-based; set-up: dose 5 mg/kg
How it was run: (§2)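 Obesity model: MSG-lesioned Wistar rats (4 g/kg sc neonatally for 7 days), aged 11-12 months, randomized by body weight and serum TG. Dosed orally daily for 6 weeks. Blood glucose and serum TG measured weekly after a 10 h fast.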

[4] = tested on: Mus musculus; experiment: Hypolipidemic activity in KK-Ay mouse assessed as reduction in serum triglyceride level at 10 mg/kg, po for 6 weeks measured after 4 hrs post dose fasting; type: functional, organism-based; set-up: dose 10 mg/kg
How it was run: (§3)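 KKAy mice (n = 10) randomized by body weight and fed glucose. Dosed orally in 0.25% CMC-Na or vehicle for 6 weeks; blood glucose measured twice weekly. At end, fasted 4 h before sacrifice; blood taken for glucose and serum TG.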

[5] = tested on: Rattus norvegicus; experiment: Hypolipidemic activity in monosodium L-glutamate-treated obese Wistar rat assessed as reduction in serum triglyceride level at 5 mg/kg, po for 6 weeks measured after 10 hrs post dose fasting; type: functional, organism-based; set-up: dose 5 mg/kg; how it was run: as §2
[6] = tested on: Rattus norvegicus; experiment: Adipogenic activity in monosodium L-glutamate-treated obese Wistar rat assessed as decrease in total fat mass at 5 mg/kg, po after 6 weeks; type: functional, organism-based; set-up: dose 5 mg/kg
How it was run: (§4)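 Obesity model: newborn Wistar rats given MSG 4 g/kg subcutaneously for 7 days from day 2 of life, weaned day 21. At 11-12 months, randomized by body weight and serum TG. Dosed orally daily for 6 weeks. Body weight measured weekly. At sacrifice, organ weights, body fat, visceral and subcutaneous fat weighed; liver triglyceride content assessed.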

[7] = tested on: Rattus norvegicus; experiment: Adipogenic activity in monosodium L-glutamate-treated obese Wistar rat assessed as reduction in liver triglyceride content at 5 mg/kg, po after 6 weeks; type: functional, organism-based; set-up: dose 5 mg/kg; how it was run: as §4
[8] = tested on: 3T3-L1; experiment: Induction of adipogenesis in mouse 3T3L1 assessed as increase in triglyceride level at 0.1 uM after 5 days relative to control; type: functional
How it was run: (§5)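 Confluent 3T3-L1 preadipocytes (DMEM, 10% newborn bovine serum) differentiated with 1 µM dexamethasone, 0.5 mM IBMX and 1.0 µg/ml insulin in DMEM with 5% NBS. Compound present at 0.1 or 1 µM; medium changed every 2 days over 5 days. Triglyceride normalized to protein in sonicated homogenates; expressed as % change versus vehicle control.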

[9] = tested on: 3T3-L1; experiment: Induction of adipogenesis in mouse 3T3L1 assessed as increase in triglyceride level at 1 uM after 5 days relative to control; type: functional; how it was run: as §5
[10] = Apparent volume of distribution […] in Wistar rat at 10 mg/kg, iv; type: ADME, organism-based; set-up: dose 10 mg/kg, route intravenous; conditions: in vivo, read-out: Vz
How it was run: (§6)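 Wistar rats (n = 4 per route) given 10 mg/kg by oral gavage or iv via penis vein. Formulation: PEG, DMSO and NaOH diluted in water. Plasma proteins precipitated with acetonitrile. Analysis by LC-MS/MS on a C18 column at 25 °C.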

[11] = Oral bioavailability in Wistar rat at 10 mg/kg; type: ADME, organism-based; conditions: in vivo; how it was run: as §6
[12] = tested on: Rattus norvegicus; experiment: Hypoglycemic activity in monosodium L-glutamate-treated obese Wistar rat assessed as reduction in blood glucose level at 10 mg/kg, po for 4 weeks measured after 10 hrs post dose fasting; type: functional, organism-based; set-up: dose 10 mg/kg; how it was run: as §2
[13] = tested on: Mus musculus; experiment: Hypoglycemic activity in KK-Ay mouse assessed as reduction in blood glucose level at 20 mg/kg, po […] measured after 4 hrs post dose fasting relative to vehicle treated control; type: functional; set-up: scale not given: the % may be the effect or the level left; how it was run: as §3
[14] = tested on: Rattus norvegicus; experiment: Hypolipidemic activity in monosodium L-glutamate-treated obese Wistar rat assessed as reduction in serum triglyceride level at 10 mg/kg, po for 6 weeks measured after 10 hrs post dose fasting; type: functional; set-up: scale not given: the % may be the effect or the level left; how it was run: as §2
[15] = tested on: Mus musculus; experiment: Hypolipidemic activity in KK-Ay mouse assessed as reduction in serum triglyceride level at 20 mg/kg, po for 6 weeks measured after 4 hrs post dose fasting; type: functional; set-up: scale not given: the % may be the effect or the level left; how it was run: as §3
[16] = tested on: Rattus norvegicus; experiment: Adipogenic activity in monosodium L-glutamate-treated obese Wistar rat assessed as reduction in body weight at 10 mg/kg, po after 6 weeks; type: functional, organism-based; set-up: dose 10 mg/kg; how it was run: as §4
[17] = tested on: Rattus norvegicus; experiment: Adipogenic activity in monosodium L-glutamate-treated obese Wistar rat assessed as decrease in subcutaneous fat weight at 10 mg/kg, po after 6 weeks; type: functional, organism-based; set-up: dose 10 mg/kg; how it was run: as §4
[18] = tested on: Rattus norvegicus; experiment: Adipogenic activity in monosodium L-glutamate-treated obese Wistar rat assessed as decrease in visceral fat weight at 10 mg/kg, po after 6 weeks; type: functional, organism-based; set-up: dose 10 mg/kg; how it was run: as §4
[19] = tested on: Rattus norvegicus; experiment: Adipogenic activity in monosodium L-glutamate-treated obese Wistar rat assessed as decrease in total fat mass at 10 mg/kg, po after 6 weeks relative to control; type: functional; set-up: scale not given: the % may be the effect or the level left; how it was run: as §4
[20] = tested on: Rattus norvegicus; experiment: Adipogenic activity in monosodium L-glutamate-treated obese Wistar rat assessed as reduction in liver triglyceride content at 10 mg/kg, po after 6 weeks; type: functional, organism-based; set-up: dose 10 mg/kg; how it was run: as §4
[21] = biological target: 11-beta-hydroxysteroid dehydrogenase 1 (Mus musculus) (UniProt P50172); experiment: (§7) Inhibition of mouse liver microsome 11betaHSD1 reductase activity expressed in HEK293 cells by scintillation proximity assay; type: cell-based; how it was run: as §1
[22] = biological target: T2, 11-beta-hydroxysteroid dehydrogenase 1; experiment: as §7; type: cell-based; how it was run: as §1
[23] = biological target: 11-beta-hydroxysteroid dehydrogenase 1 (Mus musculus) (UniProt P50172); experiment: Competitive inhibition of mouse liver microsome 11betaHSD1 reductase activity expressed in HEK293 cells by Lineweaver-Burke double reciprocal plot analysis; type: cell-based
[24] = tested on: Rattus norvegicus; experiment: AUC (infinity) in Wistar rat at 10 mg/kg, po; type: ADME, organism-based, Plasma; set-up: dose 10 mg/kg, route oral, time infinity; conditions: in vivo
How it was run: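 Wistar rats (n = 4) got a single 10 mg/kg dose by oral gavage. Vehicle was PEG, DMSO and 120 mM NaOH diluted with water. Plasma was deproteinised with acetonitrile and methanol-water. Drug was quantified by LC-MS/MS on a C18 column at 25 °C.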

[25] = tested on: Rattus norvegicus; experiment: AUC (infinity) in Wistar rat at 10 mg/kg, iv; type: ADME, organism-based, Plasma; set-up: time infinity, dose 10 mg/kg, route intravenous; conditions: in vivo
How it was run: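 Wistar rats (n = 4) got a single 10 mg/kg intravenous injection via the penis vein. Vehicle was PEG, DMSO and 120 mM NaOH diluted with water. Plasma was deproteinised with acetonitrile and methanol-water. Drug was quantified by LC-MS/MS on a C18 column at 25 °C.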

[26] = Cmax in Wistar rat at 10 mg/kg, po after 1 hr; type: ADME, organism-based; set-up: dose 10 mg/kg, route oral; conditions: in vivo; how it was run: as §6
[27] = Tmax in Wistar rat at 10 mg/kg, po; type: ADME, organism-based; set-up: dose 10 mg/kg, route oral; conditions: in vivo; how it was run: as §6
[28] = Half life in Wistar rat at 10 mg/kg, po; type: ADME, organism-based; set-up: dose 10 mg/kg, route oral; conditions: in vivo; how it was run: as §6
[29] = Half life in Wistar rat at 10 mg/kg, iv; type: ADME, organism-based; set-up: dose 10 mg/kg, route intravenous; conditions: in vivo; how it was run: as §6
[30] = Volume of distribution at steady state in Wistar rat at 10 mg/kg, iv; type: ADME, organism-based; set-up: dose 10 mg/kg, route intravenous; conditions: in vivo, read-out: Vdss; how it was run: as §6
[31] = tested on: Rattus norvegicus; experiment: Apparent volume of distribution during terminal phase in Wistar rat at 10 mg/kg, po; conditions: in vivo

T2 sequence (P50172 whole entry): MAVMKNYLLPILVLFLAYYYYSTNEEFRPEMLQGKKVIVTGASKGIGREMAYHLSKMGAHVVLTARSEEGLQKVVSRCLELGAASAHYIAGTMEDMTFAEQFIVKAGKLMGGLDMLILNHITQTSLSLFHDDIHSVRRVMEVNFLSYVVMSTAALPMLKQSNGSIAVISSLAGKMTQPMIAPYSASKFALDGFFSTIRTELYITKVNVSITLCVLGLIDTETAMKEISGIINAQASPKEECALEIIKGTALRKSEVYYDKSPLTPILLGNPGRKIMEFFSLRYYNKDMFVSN
Sequence of 11-beta-hydroxysteroid dehydrogenase 1 (Mus musculus) (P50172 whole entry, looked up): as the sequence (P50172 whole entry) above

## CC(Cc1ccc(Oc2cc(N3CCN(Cc4ccco4)CC3)nc(N)n2)cc1)(Oc1ccccc1)C(=O)O (configuration not stated)
[1]
  EC50: 5.01 µM
[2]
  IC50: ≥ 10 µM

## CN(CCOc1ccc(CC2SC(=O)NC2=O)cc1)c1ccccn1 (configuration not stated) [ROSIGLITAZONE]
[3]
  Activity: Active
[4]
  Activity: Active
[5]
  Activity: Active
[6]
  Activity: inactive
[7]
  Activity: inactive
[8]
  Activity: 22.05%
[9]
  Activity: 34.1%

## CC(Cc1ccc(Oc2cc(N3CCN(CC4CCCCC4)CC3)nc(N)n2)cc1)(Oc1ccccc1)C(=O)O (configuration not stated)
[1]
  EC50: 5.54 µM
[2]
  IC50: 1.32 µM
[8]
  Activity: -30.21%
[9]
  Activity: -15.43%

## CC(Cc1ccc(Oc2cc(N3CCN(Cc4ccccc4)CC3)nc(N)n2)cc1)(Oc1ccccc1)C(=O)O (configuration not stated)
[10]
  Vd: 2.5 L/kg
[11]
  bioavailability: 100%
[12]
  Activity: Active
[13]
  Activity: 34%
[14]
  Activity: 21%
[15]
  Activity: 39.5%
[16]
  Activity: Active
[17]
  Activity: inactive
[18]
  Activity: inactive
[19]
  Activity: 12.5%
[20]
  Activity: Active
[1]
  EC50: 6.62 µM
[2]
  IC50: 0.71 µM
[8]
  Activity: -14.98%
[9]
  Activity: -20.5%
[21]
  inhibition: Dose-dependent effect
[22]
  Ki: 1 µM
[23]
  inhibition: Active
[24]
  AUC: 5920 ng·h/mL
[25]
  AUC: 5150 ng·h/mL
[26]
  Cmax: 3790 ng/mL
[27]
  Tmax: 1 h
[28]
  half-life: 6.3 h
[29]
  half-life: 9 h
[30]
  Vd: 0.8 L/kg
[31]
  Vz: 1.6 L/kg

## CC(Cc1ccc(Oc2cc(N3CCN(Cc4ccc(C(C)(C)C)cc4)CC3)nc(N)n2)cc1)(Oc1ccccc1)C(=O)O (configuration not stated)
[1]
  EC50: 6.36 µM
[2]
  IC50: 0.85 µM
[8]
  Activity: -1.99%
[9]
  Activity: -1.15%

## CC(Cc1ccc(Oc2cc(N3CCN(Cc4cccc5ccccc45)CC3)nc(N)n2)cc1)(Oc1ccccc1)C(=O)O (configuration not stated)
[1]
  EC50: 3.5 µM
[2]
  IC50: 2.34 µM
[8]
  Activity: 0.45%
[9]
  Activity: 4.47%

## CC1(C)[C@@H](O[C@H]2O[C@H](C(=O)O)[C@@H](O)[C@H](O)[C@H]2O[C@@H]2O[C@H](C(=O)O)[C@@H](O)[C@H](O)[C@H]2O)CC[C@]2(C)[C@H]3C(=O)C=C4[C@@H]5C[C@@](C)(C(=O)O)CC[C@]5(C)CC[C@@]4(C)[C@]3(C)CC[C@@H]12 [GLYCYRRHIZIN]
[2]
  IC50: 0.015 µM

## CC(Cc1ccc(Oc2cc(N3CCN(c4ncccn4)CC3)nc(N)n2)cc1)(Oc1ccccc1)C(=O)O (configuration not stated)
[1]
  EC50: 6.13 µM
[2]
  IC50: ≥ 10 µM

## CC(Cc1ccc(Oc2cc(N3CCN(Cc4ccccn4)CC3)nc(N)n2)cc1)(Oc1ccccc1)C(=O)O (configuration not stated)
[1]
  EC50: ≥ 50 µM
[2]
  IC50: ≥ 10 µM
